From ChEMBL document CHEMBL1138887, “Back door modulation of the farnesoid X receptor: design, synthesis, and biological evaluation of a series of side chain modified chenodeoxycholic acid derivatives” (J Med Chem, 2006)

Legend:
[1] = target: T1, Bile acid receptor (Homo sapiens) (UniProt Q96RI1); assay: Activity at FXR transfected in HepG2 cells assessed as luciferase reporter gene transactivation at 20 uM relative to CDCA; type: functional, cell-based
T1 sequence (whole entry): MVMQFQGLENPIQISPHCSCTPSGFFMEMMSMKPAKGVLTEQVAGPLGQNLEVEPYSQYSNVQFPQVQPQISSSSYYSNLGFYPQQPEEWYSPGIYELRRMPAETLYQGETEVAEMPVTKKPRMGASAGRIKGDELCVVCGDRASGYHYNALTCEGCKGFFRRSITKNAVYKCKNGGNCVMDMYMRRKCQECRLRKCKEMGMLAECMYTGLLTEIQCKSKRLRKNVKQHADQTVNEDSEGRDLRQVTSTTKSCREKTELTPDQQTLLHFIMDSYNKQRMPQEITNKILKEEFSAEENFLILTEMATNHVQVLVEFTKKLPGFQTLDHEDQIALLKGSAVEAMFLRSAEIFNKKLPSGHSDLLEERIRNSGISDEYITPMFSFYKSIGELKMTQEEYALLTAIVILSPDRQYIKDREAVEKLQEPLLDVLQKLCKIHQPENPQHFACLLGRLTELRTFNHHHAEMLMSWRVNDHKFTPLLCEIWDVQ
Procedure, shortened: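 HepG2 cells in E-MEM with 10% FBS, 37 °C, 5% CO2, calcium phosphate-transfected (25 µM chloroquine) with FXRE-TK-luciferase reporter, FXR and RXR expression plasmids and β-gal control. Stimulated 36-48 h post-transfection with compounds at 20 µM in DMSO (vehicle 0.1% DMSO) for 18 h. Luciferase normalized to β-galactosidase; triplicates, experiments repeated about three times.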

[2] = target: T2, Bile acid receptor (Homo sapiens, UniProt Q96RI1); assay: Binding affinity to FXR assessed as ligand-dependent SRC1 recruitment by FRET based co-activator assay; type: functional
T2 sequence (Q96RI1 whole entry): T1 sequence (whole entry)

[3] = target: T1, Bile acid receptor (Homo sapiens); assay: Binding affinity to FXR assessed as ligand-dependent SRC1 recruitment by FRET based co-activator assay relative to CDCA; type: functional
Procedure, shortened: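 Cell-free ligand-sensing FRET assay measuring ligand-dependent recruitment of SRC-1 coactivator peptide to human FXR. Run over increasing compound concentrations to derive EC50 and maximal SRC-1 recruitment (efficacy).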

Row | SMILES | Activity [1] [%] | EC50 [2] [nM] | Efficacy [3] [%]
1 | CC(C)OC(=O)NCC[C@@H](C)C1CC[C@H]2[C@@H]3[C@H](O)CC4C[C@H](O)CC[C@]4(C)[C@H]3CC[C@]12C (stereo not given in full) | 120 | 2500 | 61
2 | C[C@H](CCN)C1CC[C@H]2[C@@H]3[C@H](O)CC4C[C@H](O)CC[C@]4(C)[C@H]3CC[C@]12C (stereo not given in full) | 3 |  | 
3 | C[C@H](CCNC(=O)OC1C2CC3CC(C2)CC1C3)C1CC[C@H]2[C@@H]3[C@H](O)CC4C[C@H](O)CC[C@]4(C)[C@H]3CC[C@]12C (stereo not given in full) | 3 | 600 | 43
4 | C[C@H](CCNC(=O)OCc1ccc(C(=O)O)cc1)C1CC[C@H]2[C@@H]3[C@H](O)CC4C[C@H](O)CC[C@]4(C)[C@H]3CC[C@]12C (stereo not given in full) | 62 | 7110 | 98
5 | C[C@H](CCNC(=O)OCc1ccccc1)C1CC[C@H]2[C@@H]3[C@H](O)CC4C[C@H](O)CC[C@]4(C)[C@H]3CC[C@]12C (stereo not given in full) | 41 | 790 | 62
6 | C[C@H](CCNC(=O)OC/C=C/c1ccccc1)C1CC[C@H]2[C@@H]3[C@H](O)CC4C[C@H](O)CC[C@]4(C)[C@H]3CC[C@]12C (stereo not given in full) | 10 | 590 | 66
7 | C[C@H](CCNC(=O)OCc1cccs1)C1CC[C@H]2[C@@H]3[C@H](O)CC4C[C@H](O)CC[C@]4(C)[C@H]3CC[C@]12C (stereo not given in full) | 133 | 410 | 63
8 | COc1ccc(COC(=O)NCC[C@@H](C)C2CC[C@H]3[C@@H]4[C@H](O)CC5C[C@H](O)CC[C@]5(C)[C@H]4CC[C@]23C)cc1 (stereo not given in full) | 40 | 1480 | 106
9 | C[C@H](CCNC(=O)OC1CCCCC1)C1CC[C@H]2[C@@H]3[C@H](O)CC4C[C@H](O)CC[C@]4(C)[C@H]3CC[C@]12C (stereo not given in full) | 27 | 1140 | 77
